For 24 molecules, solubility and IC50 results are on record in ChEMBL document CHEMBL4118216, “Adamantyl thioureas as soluble epoxide hydrolase inhibitors” (Bioorg Med Chem Lett, 2018).

SMILES strings stand for the structures. In brackets after ≈: the same amount, converted by molar mass.

Data set [1] is described as follows: Aqueous solubility of the compound in 0.1 M sodium phosphate buffer at pH 7.4. In kind it is physicochemical. In short, it runs like this:
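Solubility determined in 0.1 M sodium phosphate buffer, pH 7.4, with 1% DMSO present.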

Data set [2] deals with T1, Bifunctional epoxide hydrolase 2 (Homo sapiens, UniProt P34913).
T1 sequence (P34913 whole entry): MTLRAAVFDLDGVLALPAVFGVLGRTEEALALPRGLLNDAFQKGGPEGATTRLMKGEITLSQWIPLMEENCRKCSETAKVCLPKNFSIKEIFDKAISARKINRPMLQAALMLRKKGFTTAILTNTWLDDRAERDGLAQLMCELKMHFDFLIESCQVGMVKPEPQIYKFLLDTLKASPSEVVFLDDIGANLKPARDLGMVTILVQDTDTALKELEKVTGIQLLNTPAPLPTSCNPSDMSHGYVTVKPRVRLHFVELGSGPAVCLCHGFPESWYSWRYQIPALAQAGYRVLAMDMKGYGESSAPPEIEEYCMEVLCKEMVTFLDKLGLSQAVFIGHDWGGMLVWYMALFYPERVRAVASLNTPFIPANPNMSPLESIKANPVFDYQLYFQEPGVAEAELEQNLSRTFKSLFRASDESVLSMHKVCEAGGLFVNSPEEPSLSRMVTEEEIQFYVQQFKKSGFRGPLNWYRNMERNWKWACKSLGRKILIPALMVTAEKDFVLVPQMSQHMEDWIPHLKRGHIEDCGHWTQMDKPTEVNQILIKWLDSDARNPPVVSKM
Kind of data set: Inhibition of recombinant human sEH expressed in baculovirus expression system using CMNPC as substrate preincubated for 5 mins followed by substrate addition measured for 10 mins by fluorescent based assay. Put shortly: (§1)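 Kinetic fluorescent assay giving IC50 values; each value is the mean of three separate experiments.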

Data set [3] deals with T2, Bifunctional epoxide hydrolase 2 (Rattus norvegicus, UniProt P80299).
T2 sequence (P80299 whole entry): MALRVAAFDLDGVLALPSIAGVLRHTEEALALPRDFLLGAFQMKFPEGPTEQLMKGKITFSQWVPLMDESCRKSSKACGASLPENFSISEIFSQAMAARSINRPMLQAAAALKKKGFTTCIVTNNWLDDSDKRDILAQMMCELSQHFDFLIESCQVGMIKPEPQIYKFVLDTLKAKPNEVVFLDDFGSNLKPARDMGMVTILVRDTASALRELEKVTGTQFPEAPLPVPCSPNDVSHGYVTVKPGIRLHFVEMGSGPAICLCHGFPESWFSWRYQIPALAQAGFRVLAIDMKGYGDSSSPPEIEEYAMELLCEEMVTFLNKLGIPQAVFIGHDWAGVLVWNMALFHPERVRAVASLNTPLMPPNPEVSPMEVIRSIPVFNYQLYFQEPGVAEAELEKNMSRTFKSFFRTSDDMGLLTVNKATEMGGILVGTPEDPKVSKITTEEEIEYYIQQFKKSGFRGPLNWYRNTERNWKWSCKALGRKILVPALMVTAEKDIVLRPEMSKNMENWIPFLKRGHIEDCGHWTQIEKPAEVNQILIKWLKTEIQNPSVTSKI
The data set is described as follows: Inhibition of rat sEH using CMNPC as substrate preincubated for 5 mins followed by substrate addition measured for 10 mins by fluorescent based assay. Put shortly:
as §1

Data set [4] deals with T3, Bifunctional epoxide hydrolase 2 (Mus musculus, UniProt P34914).
T3 sequence (P34914 whole entry): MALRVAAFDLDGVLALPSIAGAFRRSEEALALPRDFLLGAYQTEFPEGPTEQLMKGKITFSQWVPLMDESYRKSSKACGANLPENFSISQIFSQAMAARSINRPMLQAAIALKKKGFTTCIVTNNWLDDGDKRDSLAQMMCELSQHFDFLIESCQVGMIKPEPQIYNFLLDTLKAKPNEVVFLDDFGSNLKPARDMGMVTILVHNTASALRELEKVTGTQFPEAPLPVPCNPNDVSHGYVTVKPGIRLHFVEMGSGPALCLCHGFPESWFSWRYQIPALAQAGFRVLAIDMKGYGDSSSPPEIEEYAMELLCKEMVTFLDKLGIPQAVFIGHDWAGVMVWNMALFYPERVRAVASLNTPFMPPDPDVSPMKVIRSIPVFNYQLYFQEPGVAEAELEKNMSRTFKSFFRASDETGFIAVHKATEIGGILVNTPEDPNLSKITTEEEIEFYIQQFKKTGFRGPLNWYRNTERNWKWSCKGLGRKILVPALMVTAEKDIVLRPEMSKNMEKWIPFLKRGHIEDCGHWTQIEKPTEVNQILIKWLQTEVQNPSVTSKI
Kind of data set: Inhibition of recombinant mouse sEH expressed in baculovirus expression system using CMNPC as substrate preincubated for 5 mins followed by substrate addition measured for 10 mins by fluorescent based assay. Put shortly:
as §1

`S=C(NCCc1ccccc1)NCCC12CC3CC(CC(C3)C1)C2` gave a solubility in data set [1] of 60 to 80 µM (≈ 20.6 to 27.4 µg/mL). The IC50 in data set [2] worked out at 52 nM.
`Fc1ccc(NC(=S)NCCC23CC4CC(CC(C4)C2)C3)cc1`: the solubility in data set [1] lay within 125 to 150 µM (≈ 41.6 to 49.9 µg/mL). Further, the IC50 in data set [2] was found to be 148 nM.
As to `S=C(NCCCCCNC(=S)NC12CC3CC(CC(C3)C1)C2)NC12CC3CC(CC(C3)C1)C2`, the IC50 in data set [3] was 46.1 nM; in data set [4] it was 36.2 nM; in data set [2], 21.1 nM. Moreover, in data set [1], the solubility is 80 to 90 µM (≈ 39.1 to 44 µg/mL).
Turning to `CC(NC(=S)Nc1ccccc1)C12CC3CC(CC(C3)C1)C2` (configuration not stated), in data set [2], the IC50 came to 2590 nM.
In data set [1], `CC(NC(=S)NCCCCNC(=S)NC(C)C12CC3CC(CC(C3)C1)C2)C12CC3CC(CC(C3)C1)C2` (configuration not stated) showed a solubility of 120 to 130 µM (≈ 63.7 to 69 µg/mL).
Consider `S=C(NCCCCNC(=S)NC12CC3CC(CC(C3)C1)C2)NC12CC3CC(CC(C3)C1)C2`, for which the figures for the IC50 in data set [3], in data set [4] and in data set [2] were 123 nM, 130 nM and 90.8 nM, respectively. The same molecule yielded a solubility in data set [1] of 90 to 100 µM (≈ 42.7 to 47.5 µg/mL).
In data set [1], `CC(NC(=S)Nc1cccc(F)c1)C12CC3CC(CC(C3)C1)C2` (configuration not stated) showed a solubility of 35 to 45 µM (≈ 11.6 to 15 µg/mL). In data set [2], the IC50 turned out to be 451 nM.
Regarding `S=C(NCCCCCCCCCCNC(=S)NC12CC3CC(CC(C3)C1)C2)NC12CC3CC(CC(C3)C1)C2`, the values for the IC50 in data set [3], in data set [4] and in data set [2] were 44.4 nM, 59.5 nM and 15.3 nM, respectively. The molecule also displayed a solubility in data set [1] of 35 to 45 µM (≈ 19.6 to 25.2 µg/mL).
Molecule `CC(N=C(S)NCc1ccccc1)C12CC3CC(CC(C3)C1)C2` (configuration not stated) had a solubility in data set [1] of 40 to 50 µM (≈ 13.1 to 16.4 µg/mL). In addition, the IC50 in data set [2] is 234 nM.
Molecule `Fc1ccc(NC(=S)NCC23CC4CC(CC(C4)C2)C3)cc1` returned a solubility in data set [1] of 150 to 175 µM (≈ 47.8 to 55.7 µg/mL). Further, the IC50 in data set [2] came out at 159 nM.
`CC(NC(=S)Nc1ccc(C23CC4CC(CC(C4)C2)C3)cc1)C12CC3CC(CC(C3)C1)C2` (configuration not stated): the solubility in data set [1] lay in the range of 10 to 15 µM (≈ 4.49 to 6.73 µg/mL). Also, the IC50 in data set [2] came to 57400 nM.
`S=C(NCCCCNC(=S)NCC12CC3CC(CC(C3)C1)C2)NCC12CC3CC(CC(C3)C1)C2` gave a solubility in data set [1] of 140 to 160 µM (≈ 70.4 to 80.5 µg/mL).
Turning to `S=C(NCCc1ccccc1)NCC12CC3CC(CC(C3)C1)C2`, the solubility in data set [1] was in the range of 25 to 30 µM (≈ 8.21 to 9.86 µg/mL). In data set [2], the IC50 was determined as 133 nM.
Regarding `S=C(Nc1ccc(C23CC4CC(CC(C4)C2)C3)cc1)NC12CC3CC(CC(C3)C1)C2`, the solubility in data set [1] was 30 to 40 µM (≈ 12.6 to 16.8 µg/mL). In data set [2], the IC50 stood at 1250 nM.
Turning to `S=C(NCCC12CC3CC(CC(C3)C1)C2)NC1C2CC3CC(C2)CC1C3` (configuration not stated), the solubility in data set [1] lay in the range of 125 to 150 µM (≈ 46.6 to 55.9 µg/mL). The IC50 in data set [2] was 259 nM.
For `S=C(NCCC12CC3CC(CC(C3)C1)C2)Nc1ccc(C23CC4CC(CC(C4)C2)C3)cc1`, in that order: 100 to 120 µM (≈ 44.9 to 53.8 µg/mL) and 5330 nM.
`O=C(NCCCCCCCCNC(=O)NC1C2CC3CC(C2)CC1C3)NC1C2CC3CC(C2)CC1C3` (configuration not stated) came in with a solubility in data set [1] of 5 to 10 µM (≈ 2.49 to 4.99 µg/mL).
Turning to `S=C(NCC12CC3CC(CC(C3)C1)C2)NC1C2CC3CC(C2)CC1C3` (configuration not stated), the solubility in data set [1] was in the range of 30 to 40 µM (≈ 10.8 to 14.3 µg/mL). The IC50 in data set [2] stood at 902 nM.
For the molecule `S=C(Nc1ccc(C23CC4CC(CC(C4)C2)C3)cc1)Nc1ccc(C23CC4CC(CC(C4)C2)C3)cc1`, the solubility in data set [1] lay in the range of 100 to 125 µM (≈ 49.7 to 62.1 µg/mL). In addition, the IC50 in data set [2] was 15300 nM.
For `S=C(Nc1ccc(Cl)cc1)NC12CC3CC(CC(C3)C1)C2`, the IC50 in data set [2] came out at 34.7 nM.
Turning to `CC12CC3CC(C)(C1)CC(NC(=S)Nc1ccc(Cl)cc1)(C3)C2`, in data set [2], the half-inhibitory concentration (IC50) turned out to be 1050 nM.
For the molecule `S=C(NCC12CC3CC(CC(C3)C1)C2)NC12CC3CC(CC(C3)C1)C2`, the solubility in data set [1] was 70 to 80 µM (≈ 25.1 to 28.7 µg/mL). Moreover, the IC50 in data set [2] was determined as 20.8 nM.
Turning to `CC(NC(=S)NCCCCCCCCNC(=S)NC(C)C12CC3CC(CC(C3)C1)C2)C12CC3CC(CC(C3)C1)C2` (configuration not stated), the solubility in data set [1] was 120 to 130 µM (≈ 70.4 to 76.3 µg/mL).
In turn, `Fc1cccc(NC(=S)NCC23CC4CC(CC(C4)C2)C3)c1` returned a solubility in data set [1] of 30 to 40 µM (≈ 9.55 to 12.7 µg/mL). Besides, the IC50 in data set [2] was determined as 281 nM.

For orientation: solubility means how much of the substance goes into solution per volume. A lower solubility goes with a poorly soluble substance. Usually IC50 stands for the concentration at which inhibition is half-maximal.
